# Compound activity as filed in PubChem BioAssay.
# TLR9-MyD88 block = inhibitors of TLR9-MyD88 association in cells, primary screen, cell-based, CHO, BLA complementation, fluorescence | Toll-like receptor 9 (Homo sapiens) + Myeloid differentiation primary response protein … | 340,000 tested, 0.21% active | CCF4 FRET ratio | inhibition, % at 4.98 µM;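 active = inhibition above the mean over all tested compounds plus 3 SD, cut at about 21% in these data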;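 also: 0% = DMSO only wells and 100% = clavulanate BLA inhibitor control wells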
# Target sequence (Q99836 whole entry, looked up): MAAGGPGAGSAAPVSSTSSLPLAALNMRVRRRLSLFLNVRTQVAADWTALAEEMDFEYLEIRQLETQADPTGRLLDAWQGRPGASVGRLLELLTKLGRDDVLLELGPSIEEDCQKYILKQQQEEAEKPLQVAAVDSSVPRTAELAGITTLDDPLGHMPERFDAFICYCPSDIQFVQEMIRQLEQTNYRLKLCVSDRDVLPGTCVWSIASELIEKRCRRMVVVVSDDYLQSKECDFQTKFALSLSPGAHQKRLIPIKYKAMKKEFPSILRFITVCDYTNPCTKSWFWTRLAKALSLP
# Target sequence (Q9NR96 whole entry, looked up): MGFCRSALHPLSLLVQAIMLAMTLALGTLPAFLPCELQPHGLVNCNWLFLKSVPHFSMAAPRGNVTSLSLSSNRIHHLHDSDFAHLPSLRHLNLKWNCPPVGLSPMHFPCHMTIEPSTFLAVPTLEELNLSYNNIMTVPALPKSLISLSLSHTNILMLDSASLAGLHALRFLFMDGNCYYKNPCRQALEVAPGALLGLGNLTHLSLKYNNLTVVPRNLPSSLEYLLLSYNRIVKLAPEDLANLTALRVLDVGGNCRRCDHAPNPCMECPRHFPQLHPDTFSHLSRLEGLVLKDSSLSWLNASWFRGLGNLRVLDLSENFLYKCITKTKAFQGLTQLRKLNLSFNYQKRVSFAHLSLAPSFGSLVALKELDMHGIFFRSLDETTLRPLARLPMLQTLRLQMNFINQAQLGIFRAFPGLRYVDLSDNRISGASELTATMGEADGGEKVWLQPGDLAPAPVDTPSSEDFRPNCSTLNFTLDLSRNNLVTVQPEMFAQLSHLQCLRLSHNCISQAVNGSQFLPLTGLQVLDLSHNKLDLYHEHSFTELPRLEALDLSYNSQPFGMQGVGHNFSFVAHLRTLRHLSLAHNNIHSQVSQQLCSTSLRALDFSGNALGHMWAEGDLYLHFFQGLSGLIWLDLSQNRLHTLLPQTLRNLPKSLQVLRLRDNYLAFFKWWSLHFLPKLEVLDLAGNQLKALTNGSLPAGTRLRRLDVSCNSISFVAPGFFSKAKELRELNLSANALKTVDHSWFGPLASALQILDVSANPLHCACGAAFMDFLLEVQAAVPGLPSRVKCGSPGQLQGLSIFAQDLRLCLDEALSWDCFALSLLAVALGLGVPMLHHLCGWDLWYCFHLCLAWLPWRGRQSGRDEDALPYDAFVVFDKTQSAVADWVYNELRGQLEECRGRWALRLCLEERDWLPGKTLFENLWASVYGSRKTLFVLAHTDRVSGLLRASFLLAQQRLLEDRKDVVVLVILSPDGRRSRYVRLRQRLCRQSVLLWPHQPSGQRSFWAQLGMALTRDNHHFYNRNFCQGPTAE
# SR-BI HDL uptake = inhibitors of SR-BI mediated HDL lipid uptake, primary screen, ldlA[mSR-BI] cells, fluorescence, single point; Scavenger receptor class B member 1 (Mus musculus), Q61009; ldlA[mSR-BI] CHO cells, DiI-HDL uptake fluorescence, 3 h; inhibition, % at 12.5 µM; 320,000 tested, 0.96% active; AID 488896, 2010;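 active = mean replicate inhibition of at least 70% and a set share of replicates each scoring 70 or more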;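 also: 0% = median of neutral control wells and 100% = median of positive control wells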
# SR-BI DiI-HDL act = activators of SR-BI mediated DiI-HDL uptake, primary screen, ldlA[mSR-BI] CHO cells, DiI fluorescence; 3 h; 100 = double the neutral-control signal; activation, % at 12.5 µM; 320,000 tested, 0.096% active;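 active = mean replicate activation of at least 60% and every replicate at or above 60%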;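 also: 0% = median plate neutral-control signal and 100% = twice that signal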
#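 Assay system: LDL receptor-deficient CHO ldlA cells overexpressing murine SR-BI / Medium: BSA-supplemented, HEPES-buffered Ham's F12, pH 7.4 / Probe or stimulus: DiI-labelled HDL at 10 µg/mL final / Timing: compound with DiI-HDL co-incubation, 3 h at 37 °C / Technique: bottom-read cell fluorescence after medium removal, ex 550/em 595 nm / Measure: HDL uptake via cellular fluorescence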
# NOD2 RIPK2 PPI = NOD2-RIPK2 binding disruptors in cells, primary screen, fluorescence, CHO cells, BLA complementation; Receptor-interacting serine/threonine-protein kinase 2 (Homo sapiens), O43353; CCF4 ratio; inhibition, % at 4.98 µM; 360,000 tested, 0.38% active; AID 624267, 2012; in the data active = inhibition above about 21%;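 also: 0% = vehicle only and 100% = reference blocker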
# Lipid droplet = inhibitors of hepatocyte lipid droplet formation, primary screen, imaging, high-throughput imaging, BODIPY stain | AML12 mouse hepatocytes, oleate lipid droplets | inhibition, % at 6.5 µM | 240,000 tested, 0.4% active;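 active = lipid droplet intensity inhibited by at least 50%, with more than 500 cells counted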
#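 material = mouse AML12 hepatocyte cell line, fixed after treatment | also added = 100 µM oleic acid challenge | doses = compound at 6.5 µM only | schedule = overnight exposure | technique = Image-based BODIPY and DAPI two-channel analysis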
# TLR4 MyD88 comp = inhibitors of TLR4-MyD88 association in cells, primary screen, cell-based, HeLa CL3-4, BLA complementation, FRET ratio; Toll-like receptor 4 (Homo sapiens) + Myeloid differentiation primary response protein …; HeLa CL3-4 TLR4/MyD88 BLA complementation; inhibition, % at 8.4 µM; 200,000 tested, 0.18% active; AID 861, 2007; in the data active = inhibition above about 25%;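 also: 0% = vehicle and 100% = reference inhibitor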
# NOD2 RIPK2 conf = NOD2-RIPK2 binding disruptors, retest, confirmation, fluorescence, CHO cells, BLA complementation, triplicate | shares compounds with NOD2 RIPK2 PPI | 1,200 tested, 70% active | inhibition, % at 4.98 µM | CCF4 FRET;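 active = mean inhibition across replicates above a set limit taken from the earlier primary screen, cut at about 21% in these data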;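 also: 0% = DMSO-only wells and the high end = clavulanate BLA-blocked wells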
# NOD2 BLA counter = counter-screen for NOD2-RIPK2 interaction inhibitors: BLA reporter. inhibition, % at 4.98 µM. CHO BLA reporter, CCF4 FRET ratio, counterscreen. shares compounds with NOD2 RIPK2 PPI. 1,200 tested, 57% active;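 active = mean inhibition above the low-control mean inhibition plus three low-control SD, cut at about 11% in these data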;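 also: 0% = DMSO only wells and 100% = clavulanate high control wells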
# * hit, by the source's call; ? = inconclusive; nt = no result shown. Shown are actives, neighbours in structure and some others; about 1.6% of the full set was active somewhere.
SMILES,TLR9-MyD88 block,SR-BI HDL uptake,SR-BI DiI-HDL act,NOD2 RIPK2 PPI,Lipid droplet,TLR4 MyD88 comp,NOD2 RIPK2 conf,NOD2 BLA counter
CC(NCc1ccc(OCc2ccc(Cl)cc2)cc1)C(O)c1ccccc1 (stereo unspecified),-2,nt,nt,23*,-5,5,20,9
CCOC(=O)C1=C(N)n2c(s/c(=C\c3cccs3)c2=O)=C(C(=O)OCC)C1c1cccs1 (stereo unspecified),1,-18,18,27*,nt,-3,11,4
COC(=O)c1cc(OC)c(OC)cc1NC(=O)c1ccccc1,-5,59,-59,-6,8,-18,nt,nt
CCOC(=O)C1=C(N)n2c(s/c(=C\c3ccncc3)c2=O)=C(C(=O)OCC)C1c1ccncc1 (stereo unspecified),nt,-1,1,-13,-25,-6,nt,nt
CCN1CCN(c2cc(C)c3cc(NC(=O)CCC(=O)Nc4ccc(OC)c(OC)c4)ccc3n2)CC1,-3,3,-3,-22,-7,nt,nt,nt
ClC(Cl)(c1nnnn1-c1ccccc1)c1nnnn1-c1ccccc1,12,-26,26,42*,-4,-1,42*,7
COc1ccccc1N(C(=O)CNC(=O)c1ccco1)C(C(=O)NC1CCCCC1)c1ccncc1 (stereo unspecified),10,-5,5,-5,-30,nt,nt,nt
Cc1cccc(NC(=O)CSCC(=O)Nc2cc(S(=O)(=O)N3CCOCC3)ccc2OC(C)C)c1,-1,-2,2,21*,nt,nt,4,-4
Cc1ccccc1NC(=O)c1sc2nc3c(c(-c4ccco4)c2c1N)CCCC3,11,79*,-79,39*,5,17,51*,56*
Cc1ccc(Cl)cc1Nc1nc(-c2sc(NC(=O)c3ccco3)nc2C)cs1,-1,?,-73,-13,nt,-10,nt,nt
O=C1C(C=NCCCn2ccnc2)=C(O)c2ccccc21,-2,-40,40,-7,nt,-1,nt,nt
CN1Cc2c(N3CCOCC3)nc3sc(C(=O)c4ccc(Br)cc4)c(N)c3c2CC1(C)C,nt,nt,nt,24*,25,nt,29*,30*
N#CC1C(=O)c2ccccc2C1c1ccccc1 (stereo unspecified),7,-2,2,48*,nt,nt,-6,0
Fc1cccc(Nc2c3c(nc4ccccc24)CCC3)c1,-7,24,-24,22*,-19,nt,5,-1
Cc1ccc(-n2ccn(CC(=O)NCCc3ccccc3)c(=O)c2=O)cc1C,1,7,-7,1,18,nt,nt,nt
CC(=O)c1ccc(/C=C/c2nc3ccccc3n2C)o1,nt,nt,nt,54*,9,nt,68*,70*
CCN1CCc2c(sc(NC(=O)Cc3ccccc3)c2C(N)=O)C1,2,-16,16,-2,-6,nt,nt,nt
O=C1CN(C(=O)COC(=O)CCSc2ccccc2Cl)c2ccccc2N1,2,-11,11,6,30,7,nt,nt
NS(=O)(=O)c1ccc(NS(=O)(=O)c2ccc(NC(=O)c3ccc(-c4ccccc4)cc3)cc2)cc1,3,51,-51,24*,nt,-7,23*,28*
Nc1ccc(C(=O)C(=O)c2ccc(N)cc2)cc1,2,-34,34,-16,-14,nt,nt,nt
CC(C)(C)NC(=O)C(c1ccccc1F)n1c(=O)c(-c2cc3ccccc3[nH]2)nc2ccccc21 (stereo unspecified),nt,nt,nt,50*,nt,nt,46*,68*
Cc1cccc(C)c1NC(=O)C(C1CC1)n1c(=O)c(-c2cc3ccccc3[nH]2)nc2ccccc21 (stereo unspecified),nt,nt,nt,47*,nt,nt,42*,67*
